Measurements from different studies.
Each line is one published result; the experiments were not run side by side.
Cell line: MCF-10A
Read-out: cell growth or viability

SMILES | test | conditions | IC50
CC(C)Cc1ccc([C@H](C)C(=O)O)cc1 | SRB | 72 h | 435 µM
CO[C@H]1[C@H](O[C@H]([C@H]2O[C@@H](n3ccc(=O)[nH]c3=O)[C@H](O)[C@@H]2O)[C@H](NCCCNC(=O)[C@@H](NC(=O)[C@@H](NC(=O)N[C@H](C(=O)O)C(C)C)[C@@H]2CCN=C(N)N2)[C@@H](OC(=O)CCCCCCCCCCCCN(O)C(=N)N)C(C)C)C(=O)O)O[C@H](CN)[C@H]1O | WST-1 |  | > 35 µM
CCOC(=O)c1c(C)nc2ccc(-c3ccc(F)cc3)cc2c1O | MTT | 48 h | > 100 µM
Cc1ccc(S(=O)(=O)n2cc(/C=N/NC(=O)c3cccc4ccccc34)c3ccccc32)cc1 | MTT | 48 h | > 50 µM
CN(C)C(=S)[N-]N=C(c1ccccn1)c1ccccn1.[O]=[V+]=[O] | MTT | 48 h | 19.2 µM
CCOC(=O)c1c(C)nc2ccc(-c3ccc(OCc4ccccc4)c(F)c3)cc2c1O | MTT | 48 h | > 100 µM
COc1ccc(C(=O)N/N=C/c2cn(S(=O)(=O)c3ccc(C)cc3)c3ccccc23)cc1 | MTT | 48 h | > 50 µM
CCOC(=O)c1c(C)nc2ccc(-c3ccc(F)c(F)c3)cc2c1O | MTT | 48 h | > 100 µM
CO[C@H]1[C@H](O[C@H]([C@H]2O[C@@H](n3ccc(=O)[nH]c3=O)[C@H](O)[C@@H]2O)[C@H](NCCCNC(=O)[C@@H](NC(=O)[C@@H](NC(=O)N[C@H](C(=O)O)C(C)C)[C@@H]2CCN=C(N)N2)[C@@H](O)C(C)C)C(=O)O)O[C@H](CN)[C@H]1O | WST-1 |  | > 35 µM
CC(=O)O[C@H]1C(=O)[C@@]2(C)[C@H]([C@H](OC(=O)c3ccccc3)[C@]3(O)C[C@H](OC(=O)[C@H](O)[C@@H](NC(=O)c4ccccc4)c4ccccc4)C(C)=C1C3(C)C)[C@]1(OC(C)=O)CO[C@@H]1C[C@@H]2O | MTT | 48 h | > 100 µM
Cc1ccc(S(=O)(=O)n2cc(/C=N/NC(=O)c3ccc(C)c(F)c3)c3ccccc32)cc1 | MTT | 48 h | > 50 µM
